Reference: ChEMBL document CHEMBL5252513, “Identification of a Benzoisoxazoloazepine Inhibitor (CPI-0610) of the Bromodomain and Extra-Terminal (BET) Family as a Candidate for Human Clinical Trials” (J Med Chem, 2016)
Activity calls are given as the source filed them. No cut-off for these calls is given here.

Columns and labels:
[1] = Tmax in mouse at 30 mg/kg,po; assay type: ADME, organism-based; details: in vivo
[2] = Toxicity against BALB/c mouse plasma xenografted with human MV4-11 cells assessed as body weight loss at 10 mg/kg,sc BID in presence of doxorubicin at 2 mg/kg,iv BIW for 28 days; assay type: organism-based; details: in vivo, 672 h, time 28 day
In short: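 MV-4-11 acute myeloid leukemia mouse xenograft; BET inhibitor given subcutaneously 10 mg/kg twice daily, doxorubicin 2 mg/kg IV twice weekly, alone or combined, for 28 days; body weight change (%) tracked over treatment against vehicle.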

MV4-11 [3] = assay: In vivo inhibition of BRD4 in human MV4-11 cells xenografted in BALB/c mouse assessed as reduction in cellular MYC mRNA expression level in tumor at 15 mg/kg,sc BID and measured for 8 to 12 hrs by PCR anlaysis; assay type: functional, organism-based; details: time 8-12 hrs
In short: (§1)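 Pharmacodynamic study in MV-4-11 AML mouse xenograft. Dosing was 15 mg/kg subcutaneous twice daily. At 4, 8 and 12 h after the second dose, MYC mRNA was measured against vehicle, and compound levels were measured in plasma and tumor. Free plasma concentration was estimated alongside total levels.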

[4] = Tmax in dog at 2.5 mg/kg,po; assay type: ADME, organism-based, Canis lupus familiaris; details: in vivo
Cytochrome P450 = assay: Inhibition of CYP450 (unknown origin) at 10 uM; assay type: ADME, protein assay; details: human
In short: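 Cytochrome P450 activity tested with compound at 10 µM against a number of common isoforms; time-dependent inhibition also assessed.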

MV4-11 [5] = assay: Antitumor activity against human MV4-11 cells xenografted in BALB/c mouse assessed as modest tumor growth inhibition at 10 mg/kg,sc BID for 28 days; assay type: functional, organism-based; details: time 28.0 day
Peregrin = molecular target: T1, Peregrin (Homo sapiens, UniProt P55201); assay: Displacement of biotinylated JQ1 from BRPF1 bromodomain (unknown origin) incubated for 20 mins by AlphaLISA assay
T1 sequence (P55201 whole entry): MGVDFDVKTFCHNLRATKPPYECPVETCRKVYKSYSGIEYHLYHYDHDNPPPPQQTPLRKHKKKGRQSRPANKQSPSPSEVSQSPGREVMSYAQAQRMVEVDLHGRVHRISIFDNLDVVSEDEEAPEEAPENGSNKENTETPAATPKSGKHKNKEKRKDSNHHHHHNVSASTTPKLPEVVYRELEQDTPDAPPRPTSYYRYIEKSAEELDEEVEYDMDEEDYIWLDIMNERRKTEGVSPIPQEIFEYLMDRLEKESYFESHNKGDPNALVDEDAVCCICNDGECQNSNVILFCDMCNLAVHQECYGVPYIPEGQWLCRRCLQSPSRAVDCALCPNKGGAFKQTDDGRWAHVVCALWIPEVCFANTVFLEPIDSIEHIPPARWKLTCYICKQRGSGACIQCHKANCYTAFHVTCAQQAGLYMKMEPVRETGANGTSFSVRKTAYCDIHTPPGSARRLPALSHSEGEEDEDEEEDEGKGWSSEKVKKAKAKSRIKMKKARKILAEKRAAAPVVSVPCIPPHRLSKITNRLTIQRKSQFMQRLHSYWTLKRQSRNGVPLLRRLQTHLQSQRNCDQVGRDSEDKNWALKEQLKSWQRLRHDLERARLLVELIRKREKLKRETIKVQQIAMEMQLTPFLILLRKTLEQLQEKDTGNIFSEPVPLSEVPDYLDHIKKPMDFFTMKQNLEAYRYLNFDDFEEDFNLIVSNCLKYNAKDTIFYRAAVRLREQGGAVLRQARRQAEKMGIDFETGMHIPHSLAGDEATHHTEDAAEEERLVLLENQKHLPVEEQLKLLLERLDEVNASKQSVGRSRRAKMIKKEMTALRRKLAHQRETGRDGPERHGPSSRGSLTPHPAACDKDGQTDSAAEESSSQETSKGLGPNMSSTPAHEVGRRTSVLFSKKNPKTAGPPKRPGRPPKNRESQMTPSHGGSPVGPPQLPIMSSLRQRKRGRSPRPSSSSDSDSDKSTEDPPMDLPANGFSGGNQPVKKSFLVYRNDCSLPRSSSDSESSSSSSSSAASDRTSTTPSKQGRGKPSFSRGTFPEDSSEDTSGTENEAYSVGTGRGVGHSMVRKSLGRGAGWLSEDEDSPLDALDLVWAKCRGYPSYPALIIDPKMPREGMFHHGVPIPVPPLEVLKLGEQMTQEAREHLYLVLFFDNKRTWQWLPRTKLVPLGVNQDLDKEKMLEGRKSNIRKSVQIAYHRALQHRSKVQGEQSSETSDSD

[6] = molecular target: SWI/SNF-related matrix-associated actin-dependent regulator of chromatin subfamily A member 4 (Homo sapiens, UniProt P51532); assay: Displacement of biotinylated JQ1 from BRG1 bromodomain (unknown origin) incubated for 20 mins by AlphaLISA assay
SWI/SNF-related matrix-associated actin-dependent regulator of chromatin subfamily A member 4, sequence (P51532 whole entry): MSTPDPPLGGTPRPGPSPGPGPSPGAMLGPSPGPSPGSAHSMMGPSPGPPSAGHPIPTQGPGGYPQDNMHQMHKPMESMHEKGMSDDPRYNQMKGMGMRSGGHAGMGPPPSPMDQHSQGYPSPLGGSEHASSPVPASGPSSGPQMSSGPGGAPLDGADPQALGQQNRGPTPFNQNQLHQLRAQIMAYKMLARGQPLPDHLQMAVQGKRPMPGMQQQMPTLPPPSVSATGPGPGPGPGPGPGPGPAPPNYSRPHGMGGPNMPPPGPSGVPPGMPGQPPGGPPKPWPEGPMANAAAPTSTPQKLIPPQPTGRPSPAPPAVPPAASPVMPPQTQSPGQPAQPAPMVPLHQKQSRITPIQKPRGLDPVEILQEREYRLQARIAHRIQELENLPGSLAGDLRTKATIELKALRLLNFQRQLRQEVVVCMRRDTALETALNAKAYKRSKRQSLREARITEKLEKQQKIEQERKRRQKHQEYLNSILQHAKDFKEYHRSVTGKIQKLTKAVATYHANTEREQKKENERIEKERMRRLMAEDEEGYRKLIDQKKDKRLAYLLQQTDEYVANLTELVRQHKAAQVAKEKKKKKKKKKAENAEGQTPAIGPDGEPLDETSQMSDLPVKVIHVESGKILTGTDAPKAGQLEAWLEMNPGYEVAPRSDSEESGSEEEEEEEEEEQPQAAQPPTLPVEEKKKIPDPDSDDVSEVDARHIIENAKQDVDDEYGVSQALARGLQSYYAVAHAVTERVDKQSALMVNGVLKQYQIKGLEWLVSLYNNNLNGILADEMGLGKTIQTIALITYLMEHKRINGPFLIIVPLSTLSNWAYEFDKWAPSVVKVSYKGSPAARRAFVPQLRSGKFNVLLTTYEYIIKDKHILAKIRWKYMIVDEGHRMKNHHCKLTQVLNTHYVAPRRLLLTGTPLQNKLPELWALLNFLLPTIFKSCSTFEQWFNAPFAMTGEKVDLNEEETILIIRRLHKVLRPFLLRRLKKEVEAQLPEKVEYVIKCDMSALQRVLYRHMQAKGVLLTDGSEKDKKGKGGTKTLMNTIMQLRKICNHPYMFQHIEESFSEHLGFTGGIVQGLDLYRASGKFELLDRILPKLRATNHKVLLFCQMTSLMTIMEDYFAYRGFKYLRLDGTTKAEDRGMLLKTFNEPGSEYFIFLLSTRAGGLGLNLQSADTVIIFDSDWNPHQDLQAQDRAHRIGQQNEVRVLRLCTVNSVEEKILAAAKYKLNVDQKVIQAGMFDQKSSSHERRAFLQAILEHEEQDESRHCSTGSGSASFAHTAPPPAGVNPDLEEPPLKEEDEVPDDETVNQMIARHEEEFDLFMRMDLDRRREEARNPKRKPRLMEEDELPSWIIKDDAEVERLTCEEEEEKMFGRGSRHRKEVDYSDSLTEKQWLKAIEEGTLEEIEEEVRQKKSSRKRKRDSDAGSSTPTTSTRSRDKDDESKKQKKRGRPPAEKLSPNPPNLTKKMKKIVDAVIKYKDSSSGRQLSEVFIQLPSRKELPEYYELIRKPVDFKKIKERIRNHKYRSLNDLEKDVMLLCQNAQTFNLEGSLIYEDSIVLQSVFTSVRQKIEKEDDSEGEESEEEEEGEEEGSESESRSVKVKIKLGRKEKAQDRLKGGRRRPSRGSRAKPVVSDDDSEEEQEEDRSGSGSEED

[7] = Toxicity in dog assessed as lymphoid depletion at 2 to 6 mg/kg,po QD consecutive for 14 days followed by 2 weeks recovery period; assay type: organism-based, Canis lupus familiaris; details: in vivo, 336 h, dose 2-6 mg/kg, time 14 day
In short: (§2)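 Oral suspension given once daily for 14 consecutive days (rat 2, 6, 20 mg/kg; dog 2, 4, 6 mg/kg) in dose range-finding and GLP repeat-dose studies, GLP arms with an added 2-week recovery period; histopathology and clinical pathology findings recorded.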

[8] = Unbound clearance in rat at 1 mg/kg,iv; assay type: ADME, organism-based; details: in vivo
CREB-binding protein = CREB-binding protein (Homo sapiens, UniProt Q92793); assay: Displacement of biotinylated JQ1 from CBP bromodomain (unknown origin) incubated for 20 mins by AlphaLISA assay
CREB-binding protein, sequence (Q92793 whole entry): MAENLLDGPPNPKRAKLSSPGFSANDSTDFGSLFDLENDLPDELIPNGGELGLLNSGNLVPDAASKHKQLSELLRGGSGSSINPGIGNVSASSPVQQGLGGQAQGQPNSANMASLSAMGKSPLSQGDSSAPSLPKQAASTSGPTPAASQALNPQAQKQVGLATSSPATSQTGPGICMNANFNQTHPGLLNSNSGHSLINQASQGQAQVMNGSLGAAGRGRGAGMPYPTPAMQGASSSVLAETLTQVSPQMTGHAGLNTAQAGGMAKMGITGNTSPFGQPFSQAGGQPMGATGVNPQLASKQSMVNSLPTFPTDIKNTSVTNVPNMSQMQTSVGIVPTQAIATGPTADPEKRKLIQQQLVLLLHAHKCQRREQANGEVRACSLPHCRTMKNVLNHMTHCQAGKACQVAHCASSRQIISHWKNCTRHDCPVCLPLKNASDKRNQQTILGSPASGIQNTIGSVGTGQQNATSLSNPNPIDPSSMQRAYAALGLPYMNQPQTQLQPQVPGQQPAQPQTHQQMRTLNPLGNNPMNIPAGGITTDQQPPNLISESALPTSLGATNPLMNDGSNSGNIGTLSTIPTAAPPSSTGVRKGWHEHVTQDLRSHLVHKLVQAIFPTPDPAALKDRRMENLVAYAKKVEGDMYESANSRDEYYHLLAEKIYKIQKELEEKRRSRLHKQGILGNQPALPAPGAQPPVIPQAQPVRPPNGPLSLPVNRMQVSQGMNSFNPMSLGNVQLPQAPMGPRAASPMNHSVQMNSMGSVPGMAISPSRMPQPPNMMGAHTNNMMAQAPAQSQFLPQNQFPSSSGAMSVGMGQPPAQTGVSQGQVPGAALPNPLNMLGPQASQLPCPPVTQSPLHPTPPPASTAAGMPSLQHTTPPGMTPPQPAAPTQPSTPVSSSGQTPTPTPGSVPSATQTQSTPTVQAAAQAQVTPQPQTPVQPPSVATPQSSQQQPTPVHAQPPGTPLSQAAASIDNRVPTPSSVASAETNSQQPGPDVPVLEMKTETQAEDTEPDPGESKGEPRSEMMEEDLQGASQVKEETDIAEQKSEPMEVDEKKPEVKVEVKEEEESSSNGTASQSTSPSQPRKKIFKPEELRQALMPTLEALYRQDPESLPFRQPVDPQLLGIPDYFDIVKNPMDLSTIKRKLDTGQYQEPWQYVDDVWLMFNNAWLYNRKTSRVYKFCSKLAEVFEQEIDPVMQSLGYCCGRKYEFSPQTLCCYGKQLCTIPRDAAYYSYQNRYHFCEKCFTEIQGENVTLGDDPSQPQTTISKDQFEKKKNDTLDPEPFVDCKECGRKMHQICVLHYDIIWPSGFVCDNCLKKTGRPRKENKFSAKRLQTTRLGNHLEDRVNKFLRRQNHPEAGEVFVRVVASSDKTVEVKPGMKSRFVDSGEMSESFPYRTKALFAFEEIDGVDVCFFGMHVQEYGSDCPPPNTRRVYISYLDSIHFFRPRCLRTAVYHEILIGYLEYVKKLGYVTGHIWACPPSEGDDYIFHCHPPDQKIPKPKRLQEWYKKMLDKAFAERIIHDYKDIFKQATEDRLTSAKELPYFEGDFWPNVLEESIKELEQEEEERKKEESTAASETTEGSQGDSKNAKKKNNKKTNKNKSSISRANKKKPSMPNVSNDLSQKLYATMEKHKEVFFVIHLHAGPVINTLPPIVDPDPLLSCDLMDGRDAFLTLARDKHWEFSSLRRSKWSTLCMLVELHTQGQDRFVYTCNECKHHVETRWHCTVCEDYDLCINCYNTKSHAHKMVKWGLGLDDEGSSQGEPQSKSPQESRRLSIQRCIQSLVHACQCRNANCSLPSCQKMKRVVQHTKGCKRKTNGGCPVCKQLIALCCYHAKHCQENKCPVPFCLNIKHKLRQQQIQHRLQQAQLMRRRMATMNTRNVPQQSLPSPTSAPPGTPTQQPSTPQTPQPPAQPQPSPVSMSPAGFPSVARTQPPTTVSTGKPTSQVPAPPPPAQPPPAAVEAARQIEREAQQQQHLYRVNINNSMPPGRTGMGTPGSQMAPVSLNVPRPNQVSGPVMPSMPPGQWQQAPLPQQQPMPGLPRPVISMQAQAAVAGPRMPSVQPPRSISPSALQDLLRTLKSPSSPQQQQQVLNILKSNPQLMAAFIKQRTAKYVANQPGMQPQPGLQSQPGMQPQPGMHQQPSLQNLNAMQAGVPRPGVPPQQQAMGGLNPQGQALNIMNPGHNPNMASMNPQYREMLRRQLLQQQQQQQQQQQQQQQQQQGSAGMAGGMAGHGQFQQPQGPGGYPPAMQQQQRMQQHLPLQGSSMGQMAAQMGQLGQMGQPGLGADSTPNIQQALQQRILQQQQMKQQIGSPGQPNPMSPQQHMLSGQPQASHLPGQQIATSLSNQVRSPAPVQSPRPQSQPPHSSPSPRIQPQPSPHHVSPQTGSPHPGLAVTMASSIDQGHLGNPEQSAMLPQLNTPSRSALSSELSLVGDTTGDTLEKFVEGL

[9] = Clearance in rat assessed as liver blood flow at 1 mg/kg,iv; assay type: ADME, organism-based; details: in vivo
[10] = Tmax in human patient with progression lymphoma at 300 mg,po QD consecutively for 14 days; assay type: ADME; details: in vivo, time 14 day
[11] = Apparent oral clearance in human patient with progression lymphoma at 300 mg,po QD consecutively for 14 days; assay type: ADME; details: in vivo, 336 h, time 14 day
In short: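 Phase I trial in patients with hematologic malignancies, oral dosing once daily with escalating cohorts; values are from the 300 mg dose on day 14. AUC0-24 was taken as exposure over 24 h. Apparent clearance was calculated as Dose/AUC0-24.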

[12] = Total clearance in rat at 1 mg/kg,iv; assay type: ADME, organism-based; details: in vivo
[13] = Intrinsic clearance in rat liver microsomes; assay type: ADME, Microsome
[14] = Toxicity in dog assessed as GI mucosal atrophy at 2 to 6 mg/kg,po QD consecutive for 14 days followed by 2 weeks recovery period; assay type: organism-based, Canis lupus familiaris; details: in vivo, 336 h, dose 2-6 mg/kg, time 14 day; in short: as §2
[15] = Toxicity in dog assessed as degeneration of testicular seminiferous epithelium at 2 to 6 mg/kg,po QD consecutive for 14 days followed by 2 weeks recovery period; assay type: organism-based, Canis lupus familiaris; details: in vivo, 336 h, dose 2-6 mg/kg, time 14 day; in short: as §2
[16] = Cmax in dog at 2.5 mg/kg,po; assay type: ADME, organism-based, Canis lupus familiaris; design: dose 2.5 mg/kg, route po; details: in vivo
[17] = Toxicity in rat assessed as GI mucosal atrophy at 2 to 20 mg/kg,po QD consecutive for 14 days followed by 2 weeks recovery period; assay type: organism-based; details: in vivo, 336 h, dose 2-20 mg/kg, time 14 day; in short: as §2
MV4-11 [18] = assay: In vivo inhibition of BRD4 in human MV4-11 cells xenografted in BALB/c mouse assessed as reduction in cellular MYC mRNA expression level in plasma at 15 mg/kg,sc BID and measured at 4 hrs by PCR anlaysis; assay type: functional, organism-based; in short: as §1

Tmax [1]: 0.42 h
Tmax [4]: 1.3 h
inhibition (INH) (Cytochrome P450): Not Active
IC50 (Peregrin): > 20 µM
IC50 [6]: > 20 µM
CL free [8]: 283 mL/min/kg
IC50 (CREB-binding protein): > 20 µM
QH [9]: 36%
Tmax [10]: 1.8 h
CL/F [11]: 21 L/h
clearance [12]: 20 mL/min/kg
predicted hepatic clearance (CLH) [13]: 21 mL/min/kg
Cmax [16]: 2900 nM
SMILES: Cc1noc2c1-c1ccccc1C(c1ccc(Cl)cc1)=N[C@H]2CC(N)=O [PELABRESIB]
Activity [2]: Non-Toxic
inhibition (MV4-11 [3]): inactive
Activity (MV4-11 [5]): Active
Activity [7]: Toxic
Activity [14]: Toxic
Activity [15]: Toxic
Activity [17]: Toxic
inhibition (MV4-11 [18]): Active
